Source: publication PMC9786734 (Biomedical Chromatography, 2022)

What was measured:
[1] = Pilot pharmacokinetic and tissue distribution study in mice after oral EAI045; format: in vivo, mouse (FVB/NRj wild-type, female)
How it was run: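 Five female FVB/NRj mice, 10–15 weeks old, fasted 3 h, then given one 20 mg/kg oral gavage dose. Vehicle: DMSO stock at 4 mg/ml, diluted with polysorbate 80–ethanol (1:1) and 5% glucose to 2 mg/ml. Tail-vein blood taken at 5, 15, 30 min, 1 and 2 h. At 4 h, cardiac puncture under isoflurane, then organs homogenised in 2% BSA. Cmax/Tmax observed; AUC0–t by trapezoidal rule; CL/F = dose/AUC0–t; mean ± SD.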

[2] = Stability in mouse plasma QC samples; format: in vitro ADME
How it was run: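 Pooled female mouse lithium–heparin plasma QCs at high (1,500 ng/ml) and low (6 ng/ml) levels, as 10 µl portions (n = 4). Three conditions: room temperature for 5 and 24 h; three freeze–thaw cycles (1 h thaw at room temperature, 1 day at −30°C); and 1.5 months at −30°C. Quantified by LC–MS/MS after acetonitrile precipitation.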

[3] = Short-term stability in mouse tissue homogenates; format: in vitro ADME
How it was run: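 Blank homogenate made by homogenising the whole organ in ice-cold 2% (w/v) BSA in water. Medium QC (100 ng/ml) prepared by diluting high-QC plasma into the homogenate. Held 5 h at room temperature (n = 4), then acetonitrile protein precipitation with internal standard and LC–MS/MS quantification. Peak-area ratios were read from a 1/x²-weighted calibration line.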

[4] = Stability of methanolic stock solutions; format: physicochemical; settings: 1.5 months at −30°C, methanol
How it was run: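 Single-analyte stocks (0.5 mg/ml in methanol, made from 300–500 µg of weighed solid) stored 1.5 months at −30°C, then reanalysed by LC–MS/MS.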

[5] = female, FVB/NRj, mouse, plasma, po, 20 mg/kg

concentration at 4 h ([1]; female, FVB/NRj, mouse, brain, po, 20 mg/kg): 9.8 ng/g
concentration at 4 h ([1]; female, FVB/NRj, mouse, kidney, po, 20 mg/kg): 30.8 ng/mL
AUC(0-t) [1, 5]: 1870 ng·h/mL
Cmax [1, 5]: 1520 ng/mL
Tmax [1, 5]: 15 to 30 min
half-life [1, 5]: 70.2 ± 12.6 min
metabolite level compared with EAI045 (ratio) ([1]; pilot study, SIWC): ca. 5%
metabolite level compared with EAI045 ([1]; pilot study, all matrices except SIWC): higher than 10%
plasma concentration (chromatogram sample) ([1]; plasma sample from a single mouse, oral 20 mg/kg EAI045): 133 ng/mL
time by which PIA was more abundant in plasma than the parent drug ([1]; plasma, oral 20 mg/kg EAI045, mice): ≤ 15 min
absolute amount retrieved from SIWC ([1]; small intestine with contents, 4 h after oral 20 mg/kg EAI045, mice, data not shown): ~ 0.074 % of the EAI045 dose
recovery at 1.5 months, 6 ng/ml [2]: 110 ± 9.6%
recovery at 1.5 months, 1500 ng/ml [2]: 90.8 ± 2.4%
recovery at 5 h, 6 ng/ml [2]: 93.3 ± 1.8%
recovery at 5 h, 1500 ng/ml [2]: 102 ± 4.1%
recovery at 24 h, 6 ng/ml [2]: 101 ± 8.3%
recovery at 24 h, 1500 ng/ml [2]: 100 ± 6.2%
recovery at 5 h, 100 ng/ml ([3]; SIWC homogenate): 104 ± 3.4%
recovery at 5 h, 100 ng/ml ([3]; brain homogenate): 99.7 ± 5.1%
recovery at 5 h, 100 ng/ml ([3]; kidney homogenate): 99.4 ± 2.4%
recovery at 5 h, 100 ng/ml ([3]; liver homogenate): 114 ± 10.9%
recovery at 5 h, 100 ng/ml ([3]; lung homogenate): 107 ± 2%
recovery at 5 h, 100 ng/ml ([3]; spleen homogenate): 107 ± 7.6%
recovery of methanolic stock solution [4]: 98.3%
SMILES: O=C(O)C(c1cc(F)ccc1O)N1Cc2ccccc2C1=O (stereo not drawn) [PIA, (5‐fluoro‐2‐hydroxyphenyl)(1‐oxo‐1,3‐dihydro‐2H‐isoindol‐2‐yl)acetic acid]
